Measured values taken from ChEMBL document CHEMBL2069228, “Antidiabetic compounds from Sarracenia purpurea used traditionally by the Eeyou Istchee Cree First Nation” (J Nat Prod, 2012).

Columns and labels:
C2C12 [1] = assay: Increase in glucose uptake in mouse C2C12 cells incubated for 18 hrs using [3H]-2-deoxy-D-glucose by liquid scintillation counting; type: functional, cell-based
How it was run: (§1)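 Differentiated confluent C2C12 myotubes were held 18 h in DMEM with 2% horse serum containing compound (6.25–100 μM; 0.1% DMSO vehicle control). Cells were equilibrated 30 min at 37 °C in Krebs phosphate buffer pH 7.4 with 5 mM glucose, rinsed glucose-free, then given 10 μM 2-deoxy-D-glucose plus 1 μCi/mL [3H]-2-deoxyglucose for 10 min at 37 °C. Cells were lysed in 0.1 M NaOH and counted by scintillation.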

C2C12 [2] = assay: Increase in glucose uptake in mouse C2C12 cells incubated for 18 hrs using [3H]-2-deoxy-D-glucose by liquid scintillation counting relative to DMSO; type: functional; design: concentration or dose not given beside the values; how it was run: as §1
[3] = target: T1, Glucose-6-phosphatase catalytic subunit 1 (Rattus norvegicus, UniProt P43428); assay: Inhibition of glucose-6-phosphatase enzymatic activity in rat […] cells using G6P substrate incubated for 18 hrs by colorimetric assay; type: cell-based
T1 sequence (P43428 whole entry): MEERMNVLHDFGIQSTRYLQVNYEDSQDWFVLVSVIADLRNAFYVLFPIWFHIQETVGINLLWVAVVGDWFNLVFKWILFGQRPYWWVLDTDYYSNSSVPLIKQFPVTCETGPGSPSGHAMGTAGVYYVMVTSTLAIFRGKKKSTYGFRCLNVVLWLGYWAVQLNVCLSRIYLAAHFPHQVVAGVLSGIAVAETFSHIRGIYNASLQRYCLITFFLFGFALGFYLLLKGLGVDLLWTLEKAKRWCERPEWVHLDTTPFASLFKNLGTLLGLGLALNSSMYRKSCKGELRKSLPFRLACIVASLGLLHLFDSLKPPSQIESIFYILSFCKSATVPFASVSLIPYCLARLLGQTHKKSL
How it was run: (§2)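 H4IIE rat hepatoma cells at 90% confluence were treated 18 h with compound (1–100 μM; 0.1% DMSO control, 100 nM insulin reference). Cells were lysed in 15 mM phosphate buffer pH 6.5 with 0.05% Triton and 1.3 mM phenol, and lysate was incubated with 200 mM glucose-6-phosphate for 40 min at 37 °C. Glucose formed was read by glucose oxidase colorimetry at 505 nm and normalised to protein.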

[4] = target: T2, Glucose-6-phosphatase catalytic subunit 1 (Rattus norvegicus) (UniProt P43428); assay: Inhibition of glucose-6-phosphatase enzymatic activity in rat […] cells at 50 uM using G6P substrate incubated for 18 hrs by colorimetric assay; type: cell-based; how it was run: as §2
T2 sequence (whole entry): T1 sequence (P43428 whole entry)

[5] = Mus musculus, C2C12, read-out: EC50

EC50 (C2C12 [1]; [5]) [µM]	IC50 [3] [µM]	inhibition [4] [%]	EC50 (C2C12 [1]; c2c12)	SMILES	Efficacy (C2C12 [2]) [%]
25.6	391	19.6	–	O=C1C[C@H](O[C@@H]2O[C@H](CO)[C@@H](O)[C@H](O)[C@H]2O)CO1 [GOODYEROSIDE]	124
25.9	–	–	–	COC(=O)C1=CO[C@@H](O[C@H]2O[C@H](CO)[C@@H](O)[C@H](O)[C@H]2O)[C@@H]2[C@H](C)O[C@@H](OC)C[C@H]12	120
60.5	–	–	–	O=c1c(O[C@@H]2O[C@H](CO)[C@H](O)[C@H](O)[C@H]2O)c(-c2ccc(O)c(O)c2)oc2cc(O)cc(O)c12 [HYPEROSIDE]	211
–	13.9	44	Not Active	O=C(/C=C/c1ccc(O)c(O)c1)OC[C@H]1O[C@@H](O[C@@H]2COC(=O)C2)[C@H](O)[C@@H](O)[C@@H]1O	–
18.5	–	–	–	COc1cc(-c2oc3cc(O)cc(O)c3c(=O)c2O[C@@H]2O[C@H](CO)[C@@H](O)[C@H](O)[C@H]2O)ccc1O	150
13.8	–	–	–	O=C(/C=C/c1ccc(O)c(O)c1)OC[C@H]1O[C@@H](Oc2c(-c3ccc(O)cc3)oc3cc(O)cc(O)c3c2=O)[C@H](O)[C@@H](O)[C@@H]1O	188
